From ChEMBL document CHEMBL1132964, “Selective ET(A) antagonists. 5. Discovery and structure-activity relationships of phenoxyphenylacetic acid derivatives” (J Med Chem, 2000)
In brackets after ≈: the same amount, converted by molar mass. Several values for one entry are separate records, joined by “and”; a condition that tells them apart may be missing. Equal entries are not always repeated. Activity calls are given as the source filed them. The rule behind the calls is not given here.

Tests used:
Endothelin-1 receptor = biological target: T1, Endothelin-1 receptor (Rattus norvegicus, UniProt P26684); test: In vitro ability to antagonise the binding of [125I]ET1 to the rat aortic A10 cell membrane endothelin A receptor.; type: cell membranes
T1 sequence (P26684 whole entry): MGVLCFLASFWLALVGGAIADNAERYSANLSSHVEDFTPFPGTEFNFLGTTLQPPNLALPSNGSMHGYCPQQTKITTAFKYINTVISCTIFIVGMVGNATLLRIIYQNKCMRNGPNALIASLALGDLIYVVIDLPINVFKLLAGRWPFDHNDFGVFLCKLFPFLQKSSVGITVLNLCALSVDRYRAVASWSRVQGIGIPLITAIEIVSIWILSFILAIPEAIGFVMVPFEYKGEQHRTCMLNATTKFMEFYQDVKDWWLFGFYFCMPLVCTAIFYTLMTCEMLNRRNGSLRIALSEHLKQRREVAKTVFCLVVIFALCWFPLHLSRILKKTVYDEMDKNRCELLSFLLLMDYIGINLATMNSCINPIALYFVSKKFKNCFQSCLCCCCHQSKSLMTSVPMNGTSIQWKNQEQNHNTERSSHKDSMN

[1] = tested on: Endothelin receptor type A (Rattus norvegicus); test: Activity against Endothelin A receptor in pithed rats after intravenous administration at 25 umol/kg
[2] = tested on: Endothelin receptor type A (Rattus norvegicus); test: Inhibition of Endothelin A receptor in pithed rats 1.5 hour after oral administration at 75 uM/kg
[3] = Maximal plasma concentration in male Sprague-Dawley rats at 10 mg/kg oral dose; type: ADME, organism-based; set-up: dose 10 mg/kg, route oral; conditions: rat
Method in brief: (§1)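 Single 10 mg/kg oral dose to male Sprague-Dawley rats or male Beagle dogs. Plasma Cpmax (µg/mL), Tmax (h), t1/2 (h) and bioavailability (%) derived from the plasma profile.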

[4] = Oral bioavailability in rat (Sprague-Dawley) (male) (dose 10 mg/kg); type: ADME, organism-based; conditions: in vivo; method in brief: as §1
[5] = Tested for half life in male Sprague-Dawley rats dosed at 10 mg/kg orally; type: ADME, organism-based; set-up: dose 10 mg/kg, route oral; conditions: rat, in vivo, po; method in brief: as §1
[6] = Tested for Tmax in male Sprague-Dawley rats dosed at 10 mg/kg orally; type: ADME, organism-based; set-up: dose 10 mg/kg, route oral; conditions: rat, in vivo, po; method in brief: as §1
Rattus norvegicus = species: Rattus norvegicus; test: Tested for inhibition of ET-1 induced contraction against isolated Rat aortic rings denuded of the endothelium.; type: functional, Aorta
Method in brief: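 Endothelium-denuded rat aortic rings contracted by ET-1. Tested compound at increasing concentrations, with ET-1 dose-response curves run in its presence. Antagonism expressed as pKb from the rightward shift of the ET-1 curve. Determinations in duplicate, with 95% confidence limits.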

[7] = tested on: Endothelin receptor type A (Rattus norvegicus); test: Inhibition of Endothelin A receptor in pithed rats 3 hour after oral administration at 75 umol/kg
[8] = Measured solubility; type: ADME, organism-based, Rattus norvegicus
[9] = Maximal plasma concentration in male Beagle dogs at 10 mg/kg oral dose; type: ADME, organism-based, Canis lupus familiaris; set-up: dose 10 mg/kg, route oral; conditions: dog; method in brief: as §1
[10] = Tested for bioavailability in male Beagle dogs dosed at 10 mg/kg orally; type: ADME, organism-based, Canis lupus familiaris; conditions: dog, in vivo, po, read-out: Bioavailabiility; method in brief: as §1
[11] = Tested for half life in male Beagle dogs dosed at 10 mg/kg orally; type: ADME, organism-based, Canis lupus familiaris; set-up: dose 10 mg/kg, route oral; conditions: dog, in vivo, po; method in brief: as §1
[12] = Tested for Tmax in male Beagle dogs dosed at 10 mg/kg orally; type: ADME, organism-based, Canis lupus familiaris; set-up: dose 10 mg/kg, route oral; conditions: dog, in vivo, po; method in brief: as §1

Compound	IC50 (Endothelin-1 receptor) [nM]	pKb (Rattus norvegicus)	also measured
Cc1ccccc1C(Oc1cc(OCc2ccc3c(c2)OCO3)ccc1C#N)C(=O)O (centres undefined) [listing 1 of 2 here]			Activity [1]: 23 µM/kg and 45 µM/kg; Activity [2]: 26 µM/kg and 34 µM/kg
N#Cc1ccc(OCc2ccsc2)cc1OC(C(=O)O)c1ccc(Cl)cc1 (centres undefined)	504		
COc1cc(COc2ccc(C#N)c(OC(C(=O)O)c3ccccc3C)c2)cc(OC)c1OC (centres undefined)	> 3000		
Cc1ccccc1C(Oc1cc(OCc2ccncc2)ccc1C#N)C(=O)[O-].[Na+] (centres undefined)	5		Cmax [3]: 290 ng/mL; bioavailability [4]: 9%; half-life [5]: 0.2 h; Tmax [6]: 2 h
N#Cc1ccc(OCc2ccncc2)cc1OC(C(=O)O)c1ccsc1 (centres undefined)	630		
Cc1ccccc1C(Oc1cc(OCc2cncs2)ccc1C#N)C(=O)O (centres undefined)	30		
N#Cc1ccc(OCc2ccsc2)cc1OC(C(=O)O)c1ccccc1 (centres undefined)	70	7.24	
N#Cc1ccc(OCc2ccnnc2)cc1OC(C(=O)O)c1ccccc1Cl (centres undefined)	44		
Cc1ccccc1C(Oc1cc(OCc2ccc3c(c2)OCCO3)ccc1C#N)C(=O)O (centres undefined)	1500		
N#Cc1ccc(OCc2ccc3c(c2)OCO3)cc1OC(C(=O)O)c1ccccc1C(F)(F)F (centres undefined)	16	7.4	Activity [1]: 9 µM/kg
Cc1ccccc1[C@H](Oc1cc(OCc2ccc3c(c2)OCO3)ccc1C#N)C(=O)O	6		
Cc1ccccc1C(Oc1cc(OCc2cccnc2)ccc1C#N)C(=O)O (centres undefined)	30		
N#Cc1ccc(OCc2ccncc2)cc1OC(C(=O)O)c1ccccc1Cl (centres undefined)	6	7.7	Activity [1]: 46.8 µM/kg; Activity [2]: 2.7 µM/kg; Activity [7]: 1.7 µM/kg
Cc1ccccc1C(Oc1cc(OCc2ccc3c(c2)OCO3)ccc1C#N)C(=O)O (centres undefined) [listing 2 of 2 here]	12	7.9	
N#Cc1ccc(OCc2ccsc2)cc1OC(C(=O)O)c1cccc(Cl)c1 (centres undefined)	98		
N#Cc1ccc(OCc2ccsc2)cc1OC(C(=O)O)c1ccccc1F (centres undefined)	22		
Cc1ccccc1C(Oc1cc(OCc2ccccc2)ccc1C#N)C(=O)O (centres undefined)	49		
Cc1ccccc1C(Oc1cc(OCc2c(C)cccc2C)ccc1C#N)C(=O)O (centres undefined)	857		
N#Cc1ccc(OCc2ccc3c(c2)OCO3)cc1OC(C(=O)O)c1ccccc1Cl (centres undefined)	14	8	Cmax [3]: 22000 ng/mL; solubility [8]: 1680 µg/mL (≈ 3.84 mM); Activity [1]: 13.8 µM/kg; bioavailability [4]: 76%; Activity [2]: 19 µM/kg; half-life [5]: 6.3 h; Activity [7]: 10 µM/kg; Tmax [6]: 1 h
Cc1ccccc1C(Oc1cc(OCc2ccncc2)ccc1C#N)C(=O)O (centres undefined)	9	7.6	
N#Cc1ccc(OCc2ccc3c(c2)OCO3)cc1OC(C(=O)O)c1ccccc1 (centres undefined)	41	7.4	Activity [1]: 7.6 µM/kg
Cc1ccccc1C(Oc1cc(OCc2ccccn2)ccc1C#N)C(=O)O (centres undefined)	> 3000		
Cc1ccccc1[C@H](Oc1cc(OCc2ccncc2)ccc1C#N)C(=O)O	5	8.3	
Cc1ccccc1C(Oc1cc(OCc2ccc3c(c2)OCO3)ccc1C#N)C(=O)[O-].[Na+] (centres undefined)	7	8.1	Cmax [3]: 5900 ng/mL; solubility [8]: > 20000 µg/mL; Cmax [9]: 30100 ng/mL; bioavailability [4]: 84%; bioavailability [10]: 89%; half-life [5]: 2.8 h; half-life [11]: 7.4 h; Tmax [12]: 0.5 h; Tmax [6]: 1 h

Continued, in another order:

IC50 (Endothelin-1 receptor) [nM]	Compound	pKb (Rattus norvegicus)	also measured
529	COc1ccccc1C(Oc1cc(OCc2ccsc2)ccc1C#N)C(=O)O (centres undefined)		
2850	N#Cc1ccc(OCc2ccsc2)cc1OC(C(=O)O)c1ccoc1 (centres undefined)		
53	N#Cc1ccc(OCc2ccsc2)cc1OC(C(=O)O)c1ccccc1C(F)(F)F (centres undefined)		
75	Cc1ccccc1C(Oc1cc(OCc2ccc3ocnc3c2)ccc1C#N)C(=O)O (centres undefined)		
51	N#Cc1ccc(OCc2ccsc2)cc1OC(C(=O)O)c1ccccc1Br (centres undefined)		
68	Cc1ccccc1C(Oc1cc(OCc2ccoc2)ccc1C#N)C(=O)O (centres undefined)		
17	N#Cc1ccc(OCc2ccsc2)cc1OC(C(=O)O)c1ccccc1Cl (centres undefined)	7.76	Cmax [3]: 62000 ng/mL; solubility [8]: 1190 µg/mL (≈ 2.98 mM); bioavailability [4]: 129%; half-life [5]: 5 h; Tmax [6]: 0.5 h
9	N#Cc1ccc(OCc2ccc3ncoc3c2)cc1OC(C(=O)O)c1ccccc1Cl (centres undefined)	7.5	
220	Cc1ccccc1C(Oc1cc(OCc2ccsn2)ccc1C#N)C(=O)O (centres undefined)		
20	Cc1ccccc1C(Oc1cc(OCc2ccsc2)ccc1C#N)C(=O)O (centres undefined)	7.9	
6	Cc1ccccc1C(Oc1cc(OCc2ccc3ncoc3c2)ccc1C#N)C(=O)O (centres undefined)	7.8	Activity [1]: 63 µM/kg; Activity [2]: inactive; Activity [7]: 3.1 µM/kg
23	Cc1ccccc1C(Oc1cc(OCc2ccnc(F)c2)ccc1C#N)C(=O)O (centres undefined)		
